Laboratory results reported in ChEMBL document CHEMBL1157828, “Design, synthesis and pharmacological evaluation of novel naphthalenic derivatives as selective MT(1) melatoninergic ligands” (Bioorg Med Chem, 2010).
pEC50, pKi: −log10 of the molar value.

Legend:
[1] = target: T1, Melatonin receptor type 1B (Homo sapiens, UniProt P49286); experiment: Agonist activity at human MT2 receptor expressed in CHO cells by [35S]GTPgamma binding assay; assay type: functional, cell-based
T1 sequence (P49286 whole entry): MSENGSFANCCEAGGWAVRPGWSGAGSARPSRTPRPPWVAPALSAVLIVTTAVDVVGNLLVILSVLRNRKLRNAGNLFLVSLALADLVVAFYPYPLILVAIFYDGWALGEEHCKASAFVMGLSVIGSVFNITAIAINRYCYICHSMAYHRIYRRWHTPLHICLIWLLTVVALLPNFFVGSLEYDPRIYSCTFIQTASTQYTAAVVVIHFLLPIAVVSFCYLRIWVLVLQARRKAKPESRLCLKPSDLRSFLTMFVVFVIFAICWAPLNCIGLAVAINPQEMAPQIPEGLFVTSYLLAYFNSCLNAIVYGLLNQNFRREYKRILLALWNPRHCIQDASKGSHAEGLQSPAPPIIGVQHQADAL

[2] = target: T2, Melatonin receptor type 1A (Homo sapiens, UniProt P48039); experiment: Agonist activity at human MT1 receptor expressed in CHO cells by [35S]GTPgamma binding assay; assay type: functional, cell-based
[3] = target: T2, Melatonin receptor type 1A; experiment: Displacement of 2-[125I]iodomelatonin from human MT1 receptor expressed in CHO cells; assay type: cell-based
Outline: (§1)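 Membranes from CHO cells stably expressing human MT1 or MT2, grown in DMEM with 10% fetal calf serum, homogenized in Tris/EDTA and pelleted at 95,000g. Incubated with 20 pM 2-[125I]-iodomelatonin and test drug in 50 mM Tris/HCl pH 7.4, 5 mM MgCl2, 120 min at 37 °C. Stopped by filtration onto PEI-soaked GF/B filters. Ki = IC50/(1+[L]/KD) from seven-concentration curves.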

[4] = target: T1, Melatonin receptor type 1B; experiment: Displacement of 2-[125I]iodomelatonin from human MT2 receptor expressed in CHO cells; assay type: cell-based; outline: as §1
[5] = organism: Homo sapiens; experiment: Selectivity ratio of Ki for human MT2 receptor to Ki for human MT1 receptor

T2 sequence (P48039 whole entry): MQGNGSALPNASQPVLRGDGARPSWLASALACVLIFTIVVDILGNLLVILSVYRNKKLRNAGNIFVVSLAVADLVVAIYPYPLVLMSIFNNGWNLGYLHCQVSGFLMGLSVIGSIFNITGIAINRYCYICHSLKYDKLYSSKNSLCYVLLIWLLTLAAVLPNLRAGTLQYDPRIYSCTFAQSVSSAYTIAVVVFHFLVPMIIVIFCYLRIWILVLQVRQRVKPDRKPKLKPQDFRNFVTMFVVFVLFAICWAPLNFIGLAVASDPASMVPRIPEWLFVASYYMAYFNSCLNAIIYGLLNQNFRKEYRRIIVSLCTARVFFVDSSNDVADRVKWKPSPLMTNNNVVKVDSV

## C=CCC(=O)NCCc1cccc2ccc(OCCCCOc3ccc4cccc(CCNC(=O)CC=C)c4c3)cc12
[1]
  pEC50: 7.40
[2]
  pEC50: 7.79
[3]
  pKi: 9.04
[4]
  pKi: 7.96
[5]
  Ratio Ki: 12

## CC(=O)NCCc1cccc2ccc(OCCCCOc3ccc4cccc(CCNC(=O)c5ccco5)c4c3)cc12
[2]
  pEC50: 7.95
[3]
  pKi: 9.19
[4]
  pKi: 7.93
[5]
  Ratio Ki: 18

## COC(=O)Cc1cccc2ccc(OCCCCOc3ccc4cccc(CCNC(C)=O)c4c3)cc12
[2]
  pEC50: 8.54
[3]
  pKi: 10.15
[4]
  pKi: 8.74
[5]
  Ratio Ki: 26

## CC(=O)NCCc1cccc2ccc(OCCCCOc3ccc4cccc(CCNC(C)=O)c4c3)cc12
[1]
  pEC50: 6.39
[2]
  pEC50: 7.14
[5]
  Ratio Ki: 120

## O=C(NCCc1cccc2ccc(OCCCCOc3ccc4cccc(CCNC(=O)C5CC5)c4c3)cc12)C1CC1
[1]
  pEC50: 6.87
[3]
  pKi: 9.00
[4]
  pKi: 7.87
[5]
  Ratio Ki: 13

## CC(=O)NCCc1cccc2ccc(OCCCCOc3ccc4cccc(CC(=O)O)c4c3)cc12
[2]
  pEC50: 8.50
[3]
  pKi: 8.04
[4]
  pKi: 7.34
[5]
  Ratio Ki: 5

## C=CCC(=O)NCCc1cccc2ccc(OCCCCOc3ccc4cccc(CCNC(C)=O)c4c3)cc12
[2]
  pEC50: 7.92
[3]
  pKi: 9.10
[4]
  pKi: 8.07
[5]
  Ratio Ki: 11

## CC(=O)NCCc1cccc2ccc(OCCCCOc3ccc(-c4ccc(C(=O)O)cc4)cc3)cc12
[2]
  pEC50: 7.58
[3]
  pKi: 9.26
[4]
  pKi: 7.29
[5]
  Ratio Ki: 93

## CC(=O)NCCc1cccc2ccc(-c3ccc4cccc(CCNC(C)=O)c4c3)cc12
[5]
  Ratio Ki: 70

## CC(=O)NCCc1cccc2ccc(OCCCCOc3ccc4occ(CCNC(C)=O)c4c3)cc12
[2]
  pEC50: 8.60
[3]
  pKi: 8.86
[4]
  pKi: 7.86
[5]
  Ratio Ki: 10

## CC(=O)NCCc1cccc2ccc(OCCCCOc3ccc4cc(C(C)C(=O)O)ccc4c3)cc12 (centres undefined)
[1]
  pEC50: 6.79
[2]
  pEC50: 7.66
[3]
  pKi: 8.82
[4]
  pKi: 7.23
[5]
  Ratio Ki: 39

## COC(=O)C(C)c1ccc2cc(OCCCCOc3ccc4cccc(CCNC(C)=O)c4c3)ccc2c1 (centres undefined)
[1]
  pEC50: 7.06
[2]
  pEC50: 7.66
[3]
  pKi: 9.43
[4]
  pKi: 8.37
[5]
  Ratio Ki: 11

## CC(=O)NCCc1cccc2ccc(OCCCCOc3ccc4[nH]cc(CCNC(C)=O)c4c3)cc12
[2]
  pEC50: 8.62
[3]
  pKi: 8.39
[4]
  pKi: 7.07
[5]
  Ratio Ki: 21

## COC(=O)c1ccc(-c2ccc(OCCCCOc3ccc4cccc(CCNC(C)=O)c4c3)cc2)cc1
[2]
  pEC50: 7.34
[3]
  pKi: 8.63
[4]
  pKi: 7.72
[5]
  Ratio Ki: 8

## CC(=O)NCCc1cccc2ccc(OCCCCOc3ccc4c(c3)C(CCNC(C)=O)CCC4)cc12 (centres undefined)
[2]
  pEC50: 8.11
[3]
  pKi: 9.59
[4]
  pKi: 8.17
[5]
  Ratio Ki: 26

## CC(=O)NCCc1cccc2ccc(OCCCCOc3ccc4cccc(CCNC(=O)C5CC5)c4c3)cc12
[2]
  pEC50: 8.04
[3]
  pKi: 8.97
[4]
  pKi: 7.95
[5]
  Ratio Ki: 10

## CC(=O)NCCc1cccc2ccc(OCCCCOc3ccc(-c4ccc(CO)cc4)cc3)cc12
[1]
  pEC50: 7.59
[2]
  pEC50: 8.63
[3]
  pKi: 10.05
[4]
  pKi: 8.19
[5]
  Ratio Ki: 72

## CC(=O)NCCc1cccc2ccc(OCCCCOc3ccc4scc(CCNC(C)=O)c4c3)cc12
[1]
  pEC50: 7.69
[2]
  pEC50: 8.71
[3]
  pKi: 8.46
[4]
  pKi: 7.77
[5]
  Ratio Ki: 5

## O=C(NCCCc1ccc2nc(CCCCc3ccccc3)oc2c1)C1CC1
[5]
  Ratio Ki: 35
